Compounds with a hit are over-represented: about 3.8% of the library has one in this group of screens.
RGS4 block: RGS4 inhibitors, primary screen, cell-based, HEK293 M3R inducible RGS4, calcium flux; B-score at 10 µM; actives 0.45% (n = 310,000); AID 463165, 2010; Fluo-4 calcium flux; active compounds read high; triggered by carbachol at its EC20; Regulator of G-protein signaling 4 (Homo sapiens), P49798;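 active means B-score, a plate-corrected calcium signal, over three deviations above library mean, with baseline fluorescence within five deviations of library mean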;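 further: RGS4 expression induced by doxycycline in cells with stable M3 receptor; B-score is computed from the integrated fluorescence ratio over baseline after carbachol; higher B-score means a larger calcium signal and so more RGS4 inhibition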
Target sequence (P49798 whole entry, looked up): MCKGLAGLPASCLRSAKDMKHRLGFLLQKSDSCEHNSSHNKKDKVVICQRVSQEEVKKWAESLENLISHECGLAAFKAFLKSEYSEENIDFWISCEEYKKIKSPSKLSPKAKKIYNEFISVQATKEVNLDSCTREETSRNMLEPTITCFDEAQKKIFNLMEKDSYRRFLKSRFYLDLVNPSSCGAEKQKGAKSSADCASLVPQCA
MrgX1 PAM: positive allosteric modulators of MrgX1, primary screen, HEK293 cells, Fluo-4 calcium flux; actives 0.63% (n = 310,000); FDSS; active compounds read high; B-score at 10 µM;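 active means plate-corrected calcium response at least 3 library SD above typical, normal starting fluorescence, not activating the receptor alone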;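 further: compound read alongside a low EC10 to EC30 dose of BAM8-22 agonist; peak minus trough fluorescence over baseline measured at the second addition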
Target sequence (Q96LB2 whole entry, looked up): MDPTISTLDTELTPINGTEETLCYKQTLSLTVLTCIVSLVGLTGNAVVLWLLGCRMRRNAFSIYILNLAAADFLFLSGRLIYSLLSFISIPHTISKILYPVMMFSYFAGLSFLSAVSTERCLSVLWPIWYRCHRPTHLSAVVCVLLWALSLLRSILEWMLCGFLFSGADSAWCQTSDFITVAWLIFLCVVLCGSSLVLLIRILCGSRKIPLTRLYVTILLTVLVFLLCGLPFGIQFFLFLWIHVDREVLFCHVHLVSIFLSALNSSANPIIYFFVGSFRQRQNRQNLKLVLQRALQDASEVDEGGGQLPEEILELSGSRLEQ
MrgX1 antagonist: antagonists of human MrgX1 receptor, primary screen, HEK293 cells, Fluo-4 calcium flux. Mas-related G-protein coupled receptor member X1 (Homo sapiens), Q96LB2. BAM8-22 antagonism; active compounds read low. B-score at 10 µM. actives 1.3% (n = 310,000);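 active means calcium-response B-score plate-corrected more than 3 library SD below zero, starting fluorescence within 5 deviations, no agonist response on first addition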;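 further: peak minus trough fluorescence over baseline after final BAM8-22 challenge near maximal dose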
MrgX1 ag: agonists of human MrgX1 receptor, primary screen, HEK293 cells, Fluo-4 calcium flux; Fluo-4 calcium fluorescence, agonist mode; active compounds read high; AID 588627, 2011; actives 0.44% (n = 310,000); Mas-related G-protein coupled receptor member X1 (Homo sapiens), Q96LB2; B-score at 10 µM;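 active means calcium response B-score plate-corrected fluorescence ratio at least 3 library SD, with starting fluorescence B-score inside 5 SD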
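Assay system: stable human MrgX1 HEK293 cell line. Quantity: 15,000 cells per well. Schedule: cells plated overnight, dye loaded 0.5 h 37 °C, 0.5 h room temperature. Detection: Fluo-4 NW calcium-flux fluorescence, kinetic read. Read-out basis: peak-minus-minimum fluorescence over baseline, converted to B scores. Control set: positive and negative control wells on each plate.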
RGS4 pot: RGS4 potentiators or activators, primary screen, cell-based, HEK293 M3R inducible RGS4, calcium flux | carbachol calcium flux Fluo4; active compounds read low | B-score at 10 µM | actives 0.92% (n = 310,000);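 active means B-score of the integrated calcium signal more than 4 SD below the library mean, with starting fluorescence not abnormally high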;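 further: negative B-score means reduced calcium response which marks RGS4 activation or potentiation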
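Material: Inducible-RGS4 HEK293 cells carrying M3 receptor; also added: carbachol at ECmax as muscarinic agonist stimulus; incubation: compound preincubation 20 min at room temperature before agonist; signal: Fluo4-AM (2 µM) calcium-flux fluorescence, kinetic read; measure: integrated calcium ratio converted to B score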
Hep lipid drop: inhibitors of hepatocyte lipid droplet formation, primary screen, imaging, high-throughput imaging, BODIPY stain; AML12 mouse hepatocytes, oleate lipid droplets; inhibition, % at 6.5 µM; actives 0.4% (n = 240,000);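 active means lipid droplet intensity inhibited by at least 50%, with more than 500 cells counted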
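Assay system: AML12 hepatocytes (mouse); Probe or stimulus: oleic acid at 100 µM to induce lipid droplet formation; Dosing: compound at 6.5 µM only; Schedule: compound with oleate, overnight; Detection: fluorescence imaging, 20x objective, two fields per well; Measure: % inhibition of lipid droplet signal.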
RGS4 inh valid: enhanced carbachol calcium response, M3R/RGS4 cells, RGS4 inhibitor project, cell-based, validation screen, HEK293 M3R/RGS4, calcium flux; shares compounds with RGS4 block; carbachol calcium Fluo-4 fluorescence; carbachol added at its EC20; 0 = buffer wells, 100 = carbachol control; calcium response, % at 10 µM; actives 65% (n = 1,700);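 active means duplicate-averaged calcium response above the buffer-only control mean plus 5 SD of those controls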;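 further: integrated fluorescence ratio F max minus min over baseline F0; higher response in RGS4-induced cells means RGS4 inhibition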
RGS4 uninduced: carbachol calcium response in non-induced M3R cells, confirmation, counter-screen for RGS4 inhibitor project, cell-based, HEK293 M3R. shares compounds with RGS4 block. carbachol calcium Fluo-4; submaximal (EC20) carbachol stimulus; buffer wells 0%, carbachol control wells 100%. activity (percent), % at 10 µM. actives 20% (n = 1,900); call rule not given here;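 further: RGS4 induction absent so cells express M3R without RGS4; higher means more calcium signal and flags a non-specific hit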
RGS4 inh ctr2: second counter-screen for RGS4 inhibitors: non-induced cells without carbachol; HEK293 M3R/RGS4 non-induced, Fluo-4 calcium, no carbachol; normalised: buffer wells 0%, carbachol wells 100%; AID 493001; actives 22% (n = 1,900); shares compounds with RGS4 block; calcium response (agonist-mode artifact), % at 10 µM;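 active means duplicate-averaged calcium rise in uninduced cells above buffer wells' mean plus 5 SD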
Active calls of the source: *; i = inactive; . = not tested or not shown.

SMILES | RGS4 block | MrgX1 PAM | MrgX1 antagonist | MrgX1 ag | RGS4 pot | Hep lipid drop | RGS4 inh valid | RGS4 uninduced | RGS4 inh ctr2
O=c1cc(CN2CC(O)Cc3ccc4ccccc4c32)nc2sccn12 (stereo not drawn) | 6* | i | i | i | i | 4 | 20%* | i | i
O=C(CSc1nc2ccccc2[nH]1)Nc1nc(-c2cccc(Br)c2)cs1 | 7.7* | i | i | i | i | -2 | 16%* | i | i
S=C(NCc1ccc2c(c1)OCO2)NC1CC1 | i | i | i | i | i | -4 | . | . | .
O=C(CN(C(=O)CNS(=O)(=O)c1ccc(F)cc1)c1ccc(F)cc1)NCc1ccco1 | i | i | i | i | i | 0 | i | i | i
O=C(Nc1nc(-c2ccc(-c3ccccc3)cc2)cs1)C1=COCCO1 | i | i | i | i | i | 8 | . | i | i
Cc1nnc(Sc2cc(NCCO)c([N+](=O)[O-])c3nonc23)s1 | i | . | . | . | i | 27 | i | i | i
Nc1ccc(CCNc2ncnc3c2ncn3[C@@H]2O[C@H](CO)[C@@H](O)[C@H]2O)cc1 | i | i | i | i | i | . | . | i | i
Cc1c(/C=N/NC(=O)CNc2ccccc2)c2ccccn2c1C(=O)c1ccc(Cl)cc1 | 15* | i | i | i | i | -6 | 20%* | i | 68%*
O=C1c2ccccc2NC(c2ccc(-c3cccc([N+](=O)[O-])c3)o2)N1O (stereo not drawn) | i | i | i | i | i | 7 | . | i | i
CC(C)C[C@H](NC(=O)Nc1ccc(Oc2ccccc2)cc1)C(=O)O | i | i | i | i | i | -5 | . | . | .
COCCNC(=S)N(CCc1c(C)[nH]c2ccc(F)cc12)Cc1cccs1 | i | i | i | i | i | -1 | i | i | i
Cc1ccc2cc(CN(C(=O)c3ccco3)c3cccc(C)c3C)c(=O)[nH]c2c1 | i | i | i | i | i | -4 | . | . | .
COc1ccc(Br)cc1CN1CCN(S(=O)(=O)Cc2ccccc2)CC1 | 28* | i | i | i | i | 0 | i | i | i
Cc1nnc(SCc2cccc3ccccc23)s1 | i | i | i | i | i | 4 | . | . | .
CCC1S/C(=N/N=C/c2cccs2)NC1=O (stereo not drawn) | i | i | i | i | i | . | . | i | i
CCCN(CCC)CC(O)Cn1cc(/C=C/C(=O)c2ccccc2)c2ccccc21 (stereo not drawn) | i | . | . | . | i | 12 | . | . | .
COCCNC(=S)N(CCCO)Cc1cc2cc3c(cc2[nH]c1=O)OCCO3 | i | i | i | i | i | 10 | i | i | i
CCOC(=O)c1c(-c2ncc(C(F)(F)F)cc2Cl)noc1C | i | i | i | i | i | 3 | . | . | .
O=C(c1ccc(OC2CCN(Cc3ccccn3)CC2)cc1)N1CCCCO1 | i | i | i | i | i | 9 | . | . | .
O=C(CN1C(=O)S/C(=C\C=C\c2ccccc2)C1=O)N1CCCCC1 | i | i | i | i | i | -2 | . | i | i
O=C(/C=C/c1ccco1)Nc1ccc2c(c1)OCCO2 | i | i | i | i | i | 3 | . | . | .
Cc1ccccc1Nc1sc(C(=O)Nc2cccc(Cl)c2)c(N)c1C(N)=O | 6.6* | . | . | . | i | -11 | 5.0%* | i | i
O=[N+]([O-])c1ccc(Nc2nccc(Cl)n2)cc1 | i | i | i | i | i | . | . | . | .
CCn1c(=O)cc(OCC(=O)NCCc2cccc(C)c2)c2ccccc21 | i | i | i | i | i | -21 | . | . | .
Cc1cc(N=Nc2ccccc2)c(NCC(O)C(O)C(O)CO)cc1C (stereo not drawn) | 9.6* | i | i | i | i | 2 | 36%* | 38%* | i
SMILES | RGS4 block | MrgX1 PAM | MrgX1 antagonist | MrgX1 ag | RGS4 pot | Hep lipid drop | RGS4 inh valid | RGS4 uninduced | RGS4 inh ctr2
Cc1ccc(N=Cc2ccc(O)cc2O)cc1F | 10* | i | i | i | i | -4 | 14%* | i | 13%*
CCC(C(=O)N1CCCC1)n1nc(C)c2c(C)n(-c3ccccc3)nc2c1=O (stereo not drawn) | i | i | i | i | i | 14 | i | i | i
COc1ccccc1NC(=O)c1cnc(SCC(=O)NCC2CCCO2)n(C)c1=O (stereo not drawn) | 5.4* | i | i | i | i | . | 9.0%* | i | i
Cc1cc(N(CCO)CCO)ccc1C(c1ccc(N(CCO)CCO)cc1C)c1ccccc1Cl | 6* | i | i | i | i | -1 | 16%* | i | 25%*
CCOC(=O)N1CCc2c(sc3c2c(=O)n(Cc2ccccc2)c(=O)n3Cc2cccc(C)c2)C1 | 6.8* | i | i | i | i | -24 | 32%* | 38%* | i
N#CCSc1nc(N)c(C#N)c(C2CCCCC2)c1C#N | 5.1* | i | i | i | i | . | 16%* | 50%* | i
COc1ccccc1/C=C/C=N/n1c(-c2cc(-c3ccccc3)n[nH]2)n[nH]c1=S | 7.7* | i | i | i | i | 14 | 45%* | 36%* | i
Cn1c(CCNC(=O)c2ccco2)nc2cc(NC(=O)c3ccco3)ccc21 | i | i | i | i | i | 12 | i | i | i
O=[N+]([O-])c1cc2oc3c(c2c(C=NCc2ccccc2)c1O)CCCC3 | i | i | i | i | i | 14 | . | . | .
CC(NC(=O)/C(C#N)=C/c1ccc(Cl)c([N+](=O)[O-])c1)c1ccccc1 (stereo not drawn) | 49* | 8.9* | i | i | i | -6 | 22%* | i | 31%*
